Experiments:
Pseudomonas aeruginosa = assay: Antibacterial activity against Pseudomonas aeruginosa after 24 hrs by tube dilution method; type: functional
Summary of the method: (§1)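 Tube dilution in double strength nutrient broth-IP, done in duplicate. Test solution in DMSO (10 µg/mL) is serially diluted twofold into medium to give 5, 2.5, 1.25, 0.625 and 0.312 µg/mL. Each tube gets 0.1 mL of microbial suspension in saline, then is incubated at 37 °C for 24 h. MIC is the lowest concentration with no visible turbidity, refined by testing intermediate concentrations. Ciprofloxacin is the reference.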

Staphylococcus aureus = assay: Antibacterial activity against Staphylococcus aureus after 24 hrs by tube dilution method; type: functional; summary of the method: as §1
[1] = Octanol-water partition coefficient, log P of the compound; type: physicochemical
Escherichia coli = assay: Antibacterial activity against Escherichia coli after 24 hrs by tube dilution method; type: functional; summary of the method: as §1
Aspergillus niger = assay: Antifungal activity against Aspergillus niger after 7 days by tube dilution method; type: functional
Summary of the method: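 Tube dilution in Sabouraud dextrose broth, done in duplicate. DMSO test solution (10 µg/mL) is serially diluted to give 5, 2.5, 1.25, 0.625 and 0.312 µg/mL. Each tube gets 0.1 mL of spore/microbial suspension in saline, then is incubated at 25 °C for 7 d. MIC is read visually as the lowest concentration without turbidity, refined with intermediate concentrations. Fluconazole is the reference.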

Candida albicans = assay: Antifungal activity against Candida albicans after 48 hrs by tube dilution method; type: functional
Summary of the method: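 Tube dilution in Sabouraud dextrose broth, done in duplicate. DMSO test solution (10 µg/mL) is serially diluted to give 5 down to 0.312 µg/mL. Each tube gets 0.1 mL of yeast suspension in saline, then is incubated at 37 °C for 48 h. MIC is the lowest concentration preventing turbidity, refined with intermediate concentrations. Fluconazole is the reference.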

Bacillus subtilis = assay: Antibacterial activity against Bacillus subtilis after 24 hrs by tube dilution method; type: functional; summary of the method: as §1

Row | SMILES | -logMIC (Pseudomonas aeruginosa) | -logMIC (Staphylococcus aureus) | logP [1] | -logMIC (Escherichia coli) | -logMIC (Aspergillus niger) | -logMIC (Candida albicans) | -logMIC (Bacillus subtilis)
1 | O=S(=O)(c1ccccc1)N1N=C2CCCCC2C1c1ccc(Cl)cc1 (stereo not drawn) | 2.67 | 2.57 | 5.4 | 2.57 | 2.62 | 2.62 | 2.62
2 | CS(=O)(=O)N1N=C2CCCCC2C1c1ccc(F)cc1 (stereo not drawn) | 2.52 | 2.37 | 3.3 | 2.47 | 2.57 | 2.47 | 2.57
3 | COc1ccc(C2C3CCCCC3=NN2S(=O)(=O)c2cccc3ccccc23)cc1 (stereo not drawn) | 2.67 | 2.53 | 5.6 | 2.62 | 2.62 | 2.62 | 2.62
4 | Clc1ccc(C2NN=C3CCCCC32)cc1 (stereo not drawn) | 2.19 | 2.07 | 4.4 | 2.19 | 2.27 | 2.27 | 2.07
5 | COc1ccc(C2C3CCCCC3=NN2S(=O)(=O)c2ccc(Cl)cc2)cc1 (stereo not drawn) | 2.7 | 2.61 | 4.3 | 2.65 | 2.65 | 2.61 | 2.65
6 | Fc1ccc(C2NN=C3CCCCC32)cc1 (stereo not drawn) | 2.24 | 2.04 | 4 | 2.24 | 2.24 | 2.16 | 2.24
7 | O=S(=O)(c1cccc2ccccc12)N1N=C2CCCCC2C1c1ccc(F)cc1 (stereo not drawn) | 2.77 | 2.61 | 6 | 2.71 | 2.66 | 2.61 | 2.66
8 | O=S(=O)(c1ccc(Cl)cc1)N1N=C2CCCCC2C1c1ccc(F)cc1 (stereo not drawn) | 2.79 | 2.64 | 5.1 | 2.75 | 2.64 | 2.59 | 2.69
9 | Cc1ccc(S(=O)(=O)N2N=C3CCCCC3C2c2ccc(Cl)cc2)cc1 (stereo not drawn) | 2.64 | 2.49 | 5.8 | 2.59 | 2.64 | 2.59 | 2.64
10 | O=[N+]([O-])c1ccc(S(=O)(=O)N2N=C3CCCCC3C2c2ccc(F)cc2)cc1 (stereo not drawn) | 2.81 | 2.7 | 4.9 | 2.76 | 2.76 | 2.65 | 2.76
11 | COc1ccc(C2C3CCCCC3=NN2S(=O)(=O)c2ccc([N+](=O)[O-])cc2)cc1 (stereo not drawn) | 2.72 | 2.66 | 4.5 | 2.66 | 2.66 | 2.77 | 2.62
12 | COc1ccc(C2NN=C3CCCCC32)cc1 (stereo not drawn) | 2.19 | 2.01 | 3.6 | 2.06 | 2.19 | 2.19 | 2.01
13 | COc1ccc(C2C3CCCCC3=NN2S(=O)(=O)c2ccccc2)cc1 (stereo not drawn) | 2.61 | 2.57 | 4.6 | 2.57 | 2.57 | 2.61 | 2.47
14 | COc1ccc(C2C3CCCCC3=NN2S(C)(=O)=O)cc1 (stereo not drawn) | 2.49 | 2.31 | 2.9 | 2.39 | 2.53 | 2.59 | 2.53
15 | Cc1ccc(S(=O)(=O)N2N=C3CCCCC3C2c2ccc(F)cc2)cc1 (stereo not drawn) | 2.67 | 2.47 | 5.4 | 2.62 | 2.67 | 2.57 | 2.62
16 | O=S(=O)(c1ccccc1)N1N=C2CCCCC2C1c1ccc(F)cc1 (stereo not drawn) | 2.71 | 2.55 | 5 | 2.65 | 2.55 | 2.6 | 2.65
17 | O=C(O)c1cn(C2CC2)c2cc(N3CCNCC3)c(F)cc2c1=O [CIPROFLOXACIN] | 2.62 | 2.03 | – | 2.03 | – | – | 2.33
18 | COc1ccc(C2C3CCCCC3=NN2S(=O)(=O)c2ccc(C)cc2)cc1 (stereo not drawn) | 2.58 | 2.49 | 5.1 | 2.58 | 2.68 | 2.63 | 2.63
19 | O=[N+]([O-])c1ccc(S(=O)(=O)N2N=C3CCCCC3C2c2ccc(Cl)cc2)cc1 (stereo not drawn) | 2.78 | 2.67 | 5.3 | 2.67 | 2.82 | 2.82 | 2.72
20 | O=S(=O)(c1cccc2ccccc12)N1N=C2CCCCC2C1c1ccc(Cl)cc1 (stereo not drawn) | 2.67 | 2.53 | 6.4 | 2.63 | 2.67 | 2.73 | 2.67
21 | CS(=O)(=O)N1N=C2CCCCC2C1c1ccc(Cl)cc1 (stereo not drawn) | 2.5 | 2.4 | 3.7 | 2.4 | 2.5 | 2.59 | 2.54
22 | OC(Cn1cncn1)(Cn1cncn1)c1ccc(F)cc1F [FLUCONAZOLE] | – | – | – | – | 3.16 | 3.16 | –
23 | O=S(=O)(c1ccc(Cl)cc1)N1N=C2CCCCC2C1c1ccc(Cl)cc1 (stereo not drawn) | 2.77 | 2.61 | 5.9 | 2.66 | 2.71 | 2.77 | 2.71
